Assay results taken from publication PMC11795718 (Angewandte Chemie (International Ed. in English), 2024).

What was measured:
h-15-LOX-1 = target: T1, h-15-LOX-1 (Homo sapiens, UniProt P16050); assay: Michaelis-Menten / Lineweaver-Burk kinetics; type: biochemical
T1 sequence (P16050 1-662): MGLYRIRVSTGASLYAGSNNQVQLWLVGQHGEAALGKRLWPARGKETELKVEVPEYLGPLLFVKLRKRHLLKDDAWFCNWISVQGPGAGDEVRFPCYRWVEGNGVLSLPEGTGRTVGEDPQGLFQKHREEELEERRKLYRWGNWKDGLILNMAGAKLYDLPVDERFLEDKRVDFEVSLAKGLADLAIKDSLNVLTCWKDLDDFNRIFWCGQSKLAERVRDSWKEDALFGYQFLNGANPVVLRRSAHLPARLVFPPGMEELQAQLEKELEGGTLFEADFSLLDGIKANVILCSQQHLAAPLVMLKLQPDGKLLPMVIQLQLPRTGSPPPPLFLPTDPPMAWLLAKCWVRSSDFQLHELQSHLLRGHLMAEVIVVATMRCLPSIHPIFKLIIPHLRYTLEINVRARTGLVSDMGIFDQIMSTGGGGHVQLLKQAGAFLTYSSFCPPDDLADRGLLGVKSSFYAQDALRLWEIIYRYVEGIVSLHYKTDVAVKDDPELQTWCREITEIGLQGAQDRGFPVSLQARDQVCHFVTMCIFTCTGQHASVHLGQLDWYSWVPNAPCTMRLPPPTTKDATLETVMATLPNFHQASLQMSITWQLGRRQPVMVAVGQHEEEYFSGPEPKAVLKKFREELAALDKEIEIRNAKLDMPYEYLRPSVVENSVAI

RAW 264.7 cells = assay: imaging-based cell permeability and retention assay; set-up: species or system murine; details: live RAW 264.7 cells, timeframe of the experiment
How it was run: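 Live RAW 264.7 cells were treated in situ on the confocal microscope with the fluorescein‑tagged probe at room temperature. Images were recorded immediately and continuously to follow cellular uptake over time.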

[1] = system: 15‐LOX‐1 in RAW 264.7 cells; assay: cell-based competition assay; set-up: species or system murine; details: for competition with BAM10 labelling, 10-fold competitor: 5 μM BAM10, competitor 10-fold (50 μM); for competition with BAM10 labelling, equimolar competitor: 5 μM BAM10, equimolar concentration of competitor
C. elegans = assay: growth and imaging of BAM10-treated C. elegans; type: in vivo, Caenorhabditis elegans; details: 5 μM BAM10, competitor 50 μM, co-treated plates
purified 15‐LOX‐1 [2] = target: T2, purified 15‐LOX‐1 (Homo sapiens, UniProt P16050); assay: fluorescence labeling of recombinant purified 15-LOX-1; type: binding; details: applied prior to the probe BAM10
T2 sequence (P16050 1-662): T1 sequence (P16050 1-662)
How it was run: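 Recombinant purified human 15‑LOX‑1 was incubated briefly with the fluorescent probe, then acetone‑precipitated, leaving excess probe in the supernatant; fluorescence of the labelled protein was read. For the dot‑blot, enzyme with or without pre‑incubation with a reference inhibitor was probe‑treated; controls lacked enzyme. Duplicates (n=2).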

soybean LOX = soybean LOX inhibition; type: biochemical; details: selectivity
purified 15‐LOX‐1 [3] = target: T2, purified 15‐LOX‐1; assay: MS-based proteomics of covalent modification; type: binding; details: adduct after preincubation with purified 15-LOX-1

Structure (SMILES) | competition with BAM10 labelling, 10-fold competitor [1] | competition with BAM10 labelling, equimolar competitor [1] | competition with BAM10 fluorescence in the pharynx (C. elegans) | other results
CC#CCC#CCCCC=O [BAM1] |  |  |  | type of inhibition (Lineweaver–Burk plots) (h-15-LOX-1): noncompetitive inhibition
O=C1OC2(c3ccc(O)cc3Oc3cc(O)ccc32)c2ccccc21 [fluorescein] |  |  |  | cell permeability (RAW 264.7 cells): impermeable
CCCCNC(=O)c1cc(-c2ccccc2)sc1N [ThioLox, reference compound] | decreased almost to background levels | not significant | reduced BAM10 fluorescence intensity | effect on BAM10 labeling of the enzyme (dot-blot) (purified 15‐LOX‐1 [2]): reduced labeling of the enzyme
CC#CCC#CCCCC=NNc1ccccc1 [BAM3] | reduction of BAM10 fluorescence intensity | not significant | reduced BAM10 fluorescence intensity | difference in inhibitory potency in favor of human 15-LOX-1 over soybean LOX (soybean LOX): 4 fold; mass increase of tryptic peptide [YTLEINVRAR] (amino acids 395–404) (purified 15‐LOX‐1 [3]): 230 Da
